Out of some 290,000 compounds screened, about 1,600 (0.55%) were called active. This is one part of a sample in which actives are shown more often than they occur. A number with no mark means an inactive call.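 Rule for the calls: active = inhibition above the mean of all tested compounds plus 3 SD, set per campaign (cut at about 35% in these data); inactive = the rest.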
These molecules were tested on Hepatitis C virus NS3 helicase (assay: inhibitors of HCV NS3 helicase, primary screen, biochemical, Cy5 molecular beacon fluorescence (AID 1800;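 note: 0% = DMSO wells and 100% = thioflavine S control wells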)). Details: NS3 helicase DNA unwinding, at 10.9 µM, stronger effect = higher value.
Method in brief: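 System: Hepatitis C virus NS3 helicase domain fragment enzyme | Reagent: Annealed dual-labelled DNA beacon duplex, ATP-started | Compound dosing: 10.9 µM single point, 0.8% DMSO | Incubation: 1 h reaction at 25 °C, ATP-initiated | Technique: Cy5 fluorescence | Evaluation: Percent inhibition from t60/t0 fluorescence ratio | Benchmarks: Low DMSO, high thioflavine S at 110 µM | Replication: Singlicate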
CC1(C)Cc2c(C#N)c(N3CCNCC3)nc(-c3ccco3)c2CS1 showed an inhibition of -44.9%. In the case of Cc1ccc(C2CN(C)CC2C(=O)c2ccc(F)cc2)cc1 (stereo not given), the inhibition is reported as -2.19%. With Cc1ccc(S(=O)(=O)N(C)c2ccc(C(=O)NCC3(N(C)C)CCCCC3)cc2)cc1 the inhibition was -37.1%. Molecule CCN(CC)C(=O)Oc1ccc(NC(=O)N2CCOCC2)cc1 has an inhibition of 4.52%. COc1ccc(CN2C(=O)NC(=O)/C(=C\c3ccc(OC)c(OC)c3OC)C2=O)cc1 showed an inhibition of 21.5%. Cc1cc(C)cc(NC(=S)NC2CC3CCCC(C2)N3Cc2cccs2)c1 (stereo not given) showed an inhibition of -48.3%. Work on COc1cc2nc(N3CCN(C(=O)[C@@H]4CCCO4)CC3)nc(N)c2cc1OC yielded an inhibition of -0.76%. Molecule CC(C)(C)c1ccc(CN2C(=O)CN=C(c3ccccc3)c3ccccc32)cc1 has an inhibition of 14.7%. For CC(C)n1c(=O)c(C=Nc2ccc(Br)cc2)c(O)n(Cc2ccco2)c1=O, the inhibition was 45.5% (active). With COc1ccc(N2C(=O)/C(=C/c3ccco3)C(=O)NC2=S)cc1 the inhibition was 58.9% (active). COc1cccc(N2C(=O)NC(=O)/C(=C\c3cn(C)c4ccccc34)C2=O)c1 was tested, and the inhibition was -1.98%. For O=C(CN1CCCC1=O)NCCc1ccccc1, the inhibition was 0.89%. O=C1CC(=O)N(Cc2ccccc2)C(=O)N1CCCCCCN1C(=O)CC(=O)N(Cc2ccccc2)C1=O was tested, and the inhibition was 41.5% (active). Molecule CN(C)CCCN=Cc1c(O)n(Cc2ccco2)c(=O)[nH]c1=O has an inhibition of 16.9%. With CN(C)CCN(CC1CCCN(Cc2ccccc2F)C1)C(=O)Cc1ccc(F)c(F)c1 (stereo not given) the inhibition was -18.8%.

— PubChem BioAssay AID1800 (The Scripps Research Institute Molecular Screening Center, 2009)
